Reference: paper PMC10259527 (International Journal of Nanomedicine, 2023)

Tests used:
[1] = Cytotoxicity assay; assay type: cell-based; conditions: human, HepG2 cells
Method in brief: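 HepG2 cells were seeded at 5×10^3/well. Treatment ran 48 h at 37°C, 5% CO2: free compound at 10–50 μM, nanoparticle form at 10–100 μM. Controls got vehicle only (0.1% v/v DMSO or deionized water). Viability was read by CCK-8 and normalized to vehicle controls, mean ± SEM.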

[2] = Biodistribution by ex vivo fluorescence imaging of major organs; assay type: in vivo, BALB/c nude mice; conditions: Cy5.5-labeled, single oral 25 mg/kg, mice
Method in brief: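 Female BALB/c nude mice, acclimated 1 week and fasted 12 h overnight with water, got one oral dose of 25 mg/kg (by parent mass). Cy5.5-labeled nanoparticles were given in PBS; Cy5.5-labeled free compound as an H2O/DMSO (40:1) suspension. Four mice per group were killed at 2, 4, 6, 8 and 24 h. Heart, liver, lungs, spleen and kidneys were PBS-washed and imaged ex vivo for fluorescence. Liver intensity was quantified (n = 4, mean ± SEM).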

[3] = In vivo toxicity in the hepatic AE mouse model; design: species or system C57BL/6J mice; conditions: oral 100 mg/kg once daily for 30 days; for Histopathology of liver parenchyma surrounding the metacestodes: H&E
Method in brief: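 Female C57BL/6J mice were infected by portal-vein protoscolex injection. At 3 months, after ultrasound-confirmed metacestode growth, mice (n = 8/group) got oral gavage at 100 mg/kg daily for 30 days, dosed with 0.5% CMC suspensions or CMC alone. Sham-operated uninfected mice got portal saline. Afterwards, retro-orbital blood was drawn under isoflurane. Plasma (2000 g, 15 min, 4°C; stored −20°C) was assayed for ALT/AST on an automatic biochemical analyzer.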

[4] = In vivo pharmacokinetic study; design: species or system BALB/c mice; conditions: BALB/c, mouse, plasma
Method in brief: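 BALB/c mice (5–6 weeks, 20 ± 2 g; n = 6 per time point, 3 male + 3 female) got one IV dose (5 mg/kg) or oral gavage (100 mg/kg). Free compound was given in 5% DMSO/10% solutol HS-15/85% (20% hydroxypropyl-β-cyclodextrin in saline). Tail-vein blood was taken at 0.08–48 h and plasma separated at 2000 g, 15 min. Concentrations were measured by LC–MS/MS; parameters came from non-compartmental analysis.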

Decrease of fluorescence intensity in the liver from 8 h to 24 h [2] [%] | AUC(0-inf) ([4]; both, iv, 5 mg/kg) [µM·h] | AUC(0-t) ([4]; both, iv, 5 mg/kg) [µM·h] | Cmax ([4]; both, iv, 5 mg/kg) [µM] | Tmax ([4]; both, iv, 5 mg/kg) [h] | Vd ([4]; both, iv, 5 mg/kg) [L/kg] | clearance ([4]; both, iv, 5 mg/kg) [mL/min/kg] | half-life ([4]; both, iv, 5 mg/kg) [h] | bioavailability ([4]; both, oral, 100 mg/kg) [%] | AUC(0-inf) ([4]; both, po, 100 mg/kg) [µM·h] | AUC(0-t) ([4]; both, po, 100 mg/kg) [µM·h] | Cmax ([4]; both, po, 100 mg/kg) [µM] | Tmax ([4]; both, po, 100 mg/kg) [h] | half-life ([4]; both, po, 100 mg/kg) [h] | half-life ([4]; female, po, 100 mg/kg) [h] | half-life ([4]; male, po, 100 mg/kg) [h] | SMILES | CC50 at 48 h [1] [µM] | Histopathology of liver parenchyma surrounding the metacestodes [3] | Liver transaminases (mean ALT and AST values) ([3]; compared to shamed individuals)
49.9 | 7.6 | 7.5 | 2.6 | 0.083 | 19 | 32 | 7 | 69.8 | 128 | 104 | 4.4 | 6 | 17.5 | 24.6 | 10.4 | CCCNCC(O)Cn1c2ccc(Cl)cc2c2cc(Cl)ccc21 (centres unmarked) [Compound H1402, 1-(3,6-dichloro-9H-carbazol-9-yl)-3-(propylamino)propan-2-ol] | 14.9 | inflammatory infiltrate, fibroplastic proliferation, and hepatocellular necrosis | various degrees of increase
 |  |  |  |  |  |  |  |  |  |  |  |  |  |  |  | CCCSc1ccc2nc(NC(=O)OC)[nH]c2c1 [albendazole, reference compound] |  | inflammatory infiltrate, fibroplastic proliferation, and hepatocellular necrosis | 
